What was measured:
thrombin = thrombin (Homo sapiens, UniProt P00734); assay: Cleavage assay of SAPE-labeled ADAM9 bacteria with thrombin; format: biochemical; details: 75 nM thrombin, 3 h, FACS
Outline: (§1)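 ADAM9 substrate-displaying bacteria were subcultured 1:100 in LB for 45 min at 37 °C, induced with 0.04% arabinose for 1 h, then labeled with SAPE (final […]) for 1 h. 10^7 bacteria were incubated for 3 h with thrombin (final 75 nM) or dilutions of sonicated PANC-1 lysate, with PBS or reaction buffer as controls. After two PBS washes, SAPE-positive bacteria were counted by flow cytometry, with unlabeled bacteria as the negative control.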

rMMP9 = rMMP9 (Homo sapiens, UniProt P14780); assay: Cleavage assay of SAPE-labeled ADAM9 bacteria with rMMP9, alone or with S3304; format: biochemical; details: 200 nM rMMP9, 3 h, FACS
rMMP9, sequence (P14780 94-707, species assumed): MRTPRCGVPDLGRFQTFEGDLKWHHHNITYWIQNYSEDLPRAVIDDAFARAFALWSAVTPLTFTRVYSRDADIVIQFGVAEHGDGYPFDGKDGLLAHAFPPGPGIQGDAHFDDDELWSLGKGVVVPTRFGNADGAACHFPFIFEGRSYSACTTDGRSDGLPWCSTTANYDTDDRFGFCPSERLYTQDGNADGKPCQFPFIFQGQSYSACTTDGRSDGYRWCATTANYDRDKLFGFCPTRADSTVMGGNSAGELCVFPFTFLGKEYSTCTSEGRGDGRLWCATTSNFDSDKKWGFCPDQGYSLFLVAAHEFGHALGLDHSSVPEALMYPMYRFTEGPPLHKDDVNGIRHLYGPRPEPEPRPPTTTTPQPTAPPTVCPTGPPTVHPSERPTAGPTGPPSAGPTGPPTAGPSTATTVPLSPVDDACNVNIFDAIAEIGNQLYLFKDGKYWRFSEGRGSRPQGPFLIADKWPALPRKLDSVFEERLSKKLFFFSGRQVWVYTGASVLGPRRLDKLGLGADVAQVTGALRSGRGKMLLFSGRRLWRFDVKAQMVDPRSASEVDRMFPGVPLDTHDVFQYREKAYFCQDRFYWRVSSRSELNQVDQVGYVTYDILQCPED

PANC-1 lysate = assay: Cleavage assay of SAPE-labeled ADAM9 bacteria with PANC-1 lysate; format: biochemical, human; details: highest PANC-1 lysate concentration, 3 h, FACS; dose-dependent
Outline: as §1

With PLAQAVRSSK [ADAM9 substrate] the “effect on fluorescence of SAPE-labeled ADAM9 bacteria” value (thrombin) was “did not reduce fluorescence”, the “effect on SAPE-positivity of ADAM9 bacteria” value (rMMP9) was “greatly reduced SAPE-positivity” and the “ADAM9 substrate cleavage by PANC-1 lysate (loss of SAPE-positive bacteria)” value (PANC-1 lysate) was “near-complete”.

Source: publication PMC11579016 (Oncogenesis, 2024)
